Results as given in ChEMBL document CHEMBL2169766 (J Med Chem, 2012).

Experiments:
[1] = target: T1, 5-hydroxytryptamine receptor 3A (Homo sapiens, UniProt P46098); test: Displacement of [3H]granisetron from 5HT3A receptor expressed in HEK293 cells after 24 hrs by scintillation counting in presence of quipazine; format: cell-based
T1 sequence (P46098 whole entry): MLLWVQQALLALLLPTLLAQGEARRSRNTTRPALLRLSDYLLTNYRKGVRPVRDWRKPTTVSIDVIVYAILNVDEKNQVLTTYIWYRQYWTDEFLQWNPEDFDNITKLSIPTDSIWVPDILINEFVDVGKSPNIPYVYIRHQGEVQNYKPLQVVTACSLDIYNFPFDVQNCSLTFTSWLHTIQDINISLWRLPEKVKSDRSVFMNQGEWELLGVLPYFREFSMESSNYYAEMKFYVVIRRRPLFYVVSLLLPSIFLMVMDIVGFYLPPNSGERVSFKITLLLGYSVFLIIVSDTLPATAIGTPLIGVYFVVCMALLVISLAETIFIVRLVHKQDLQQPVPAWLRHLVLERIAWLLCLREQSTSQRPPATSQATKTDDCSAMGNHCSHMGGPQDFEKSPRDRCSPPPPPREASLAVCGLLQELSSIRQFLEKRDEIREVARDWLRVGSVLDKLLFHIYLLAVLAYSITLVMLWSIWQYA
Outline: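 Nonspecific binding defined with 1 mM quipazine. At least 24 h at 4 °C, GF/B filtration (0.3% PEI presoaked), scintillation counting. Hill-equation fit; Ki from IC50 via Cheng-Prusoff. At least three separate transfection plates.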

HEK293 [2] = test: Selectivity ratio for recombinant human 5HT6 receptor expressed in CHO cells to 5HT3A receptor expressed in HEK293 cells; format: cell-based
HEK293 [3] = test: Selectivity ratio for recombinant human 5HT2C receptor expressed in HEK-293 cells to 5HT3A receptor expressed in HEK293 cells; format: cell-based
HEK293 [4] = test: Selectivity ratio for recombinant human 5HT2A receptor expressed in HEK-293 cells to 5HT3A receptor expressed in HEK293 cells; format: cell-based
[5] = target: T2, 5-hydroxytryptamine receptor 1A (Homo sapiens) (UniProt P08908); test: Displacement of [3H]8-OH-DPAT from recombinant human 5HT1A receptor expressed in HEK-293 cells at 0.1 uM after 60 mins; format: cell-based; conditions: HEK293
T2 sequence (whole entry): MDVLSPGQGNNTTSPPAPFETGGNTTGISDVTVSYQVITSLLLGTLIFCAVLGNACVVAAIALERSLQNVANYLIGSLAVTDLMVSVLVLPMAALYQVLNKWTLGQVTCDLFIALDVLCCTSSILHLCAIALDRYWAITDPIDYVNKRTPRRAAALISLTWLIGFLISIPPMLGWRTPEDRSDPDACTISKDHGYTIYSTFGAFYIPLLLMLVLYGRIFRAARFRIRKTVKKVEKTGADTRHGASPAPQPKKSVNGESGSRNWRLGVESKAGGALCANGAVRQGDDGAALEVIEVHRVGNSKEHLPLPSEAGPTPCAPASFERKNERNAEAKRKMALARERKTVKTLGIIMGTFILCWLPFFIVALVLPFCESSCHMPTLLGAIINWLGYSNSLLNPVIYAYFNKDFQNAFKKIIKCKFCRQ
Outline: (§1)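 Single-point radioligand competition binding at an external contract lab. Reported as percent inhibition of control specific binding: 100 − (measured specific binding / control specific binding) × 100.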

HEK293 [6] = test: Selectivity ratio for recombinant human 5HT7 receptor expressed in CHO cells to 5HT3A receptor expressed in HEK293 cells; format: cell-based
[7] = target: Neuronal acetylcholine receptor; alpha4/beta2 (Homo sapiens) (UniProt P17787+P43681); test: Displacement of [3H]cytisine from recombinant human nACH alpha4beta2 receptor expressed in SH-SY5Y cells at 0.1 uM after 120 mins; format: cell-based; outline: as §1
[8] = target: T3, 5-hydroxytryptamine receptor 2C (Homo sapiens) (UniProt P28335); test: Displacement of [125I] +/- DOI from recombinant human 5HT2C receptor expressed in HEK-293 cells at 0.1 uM after 60 mins; format: cell-based; conditions: HEK293; outline: as §1
T3 sequence (whole entry): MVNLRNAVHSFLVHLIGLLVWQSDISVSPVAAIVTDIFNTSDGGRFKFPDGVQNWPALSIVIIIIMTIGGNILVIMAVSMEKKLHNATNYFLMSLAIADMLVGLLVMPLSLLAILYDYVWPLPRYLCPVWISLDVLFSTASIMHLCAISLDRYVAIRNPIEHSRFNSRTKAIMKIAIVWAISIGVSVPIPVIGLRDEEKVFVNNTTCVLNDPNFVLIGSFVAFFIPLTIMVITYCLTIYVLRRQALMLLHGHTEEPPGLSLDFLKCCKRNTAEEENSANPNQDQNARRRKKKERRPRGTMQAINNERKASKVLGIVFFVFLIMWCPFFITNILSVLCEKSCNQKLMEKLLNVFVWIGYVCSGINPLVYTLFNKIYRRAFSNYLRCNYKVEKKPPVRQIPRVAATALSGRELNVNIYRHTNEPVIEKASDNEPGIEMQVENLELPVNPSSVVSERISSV

HEK293 [9] = test: Selectivity ratio for recombinant rat 5HT1D receptor expressed in CHO cells to 5HT3A receptor expressed in HEK293 cells; format: cell-based
[10] = target: 5-hydroxytryptamine receptor 1B (Rattus norvegicus) (UniProt P28564); test: Displacement of [125I] CYP from 5HT1B receptor in rat cerebral cortex at 0.1 uM after 120 mins; format: tissue-based; outline: as §1
HEK293 [11] = test: Selectivity ratio for recombinant human 5HT1A receptor expressed in HEK-293 to 5HT3A receptor expressed in HEK293 cells; format: cell-based
[12] = target: 5-hydroxytryptamine receptor 2A (Homo sapiens) (UniProt P28223); test: Displacement of [125I] +/- DOI from recombinant human 5HT2A receptor expressed in HEK-293 cells at 0.1 uM after 60 mins; format: cell-based; conditions: HEK293; outline: as §1
[13] = target: 5-hydroxytryptamine receptor 4 (Homo sapiens) (UniProt Q13639); test: Displacement of [3H]GR113808 from recombinant human 5HT4E receptor expressed in CHO cells at 0.1 uM after 60 mins; format: cell-based; outline: as §1
HEK293 [14] = test: Selectivity ratio for 5HT1B receptor in rat cerebral cortex to 5HT3A receptor expressed in HEK293 cells; format: cell-based
[15] = target: 5-hydroxytryptamine receptor 7 (Homo sapiens) (UniProt P34969); test: Displacement of [3H]LSD from recombinant human 5HT7 receptor expressed in CHO cells at 0.1 uM after 120 mins; format: cell-based; outline: as §1
[16] = target: 5-hydroxytryptamine receptor 1D (Rattus norvegicus) (UniProt P28565); test: Displacement of [3H]serotonin from recombinant rat 5HT1D receptor expressed in CHO cells at 0.1 uM after 60 mins; format: cell-based; outline: as §1
HEK293 [17] = test: Selectivity ratio for recombinant human 5HT2C receptor expressed in HEK-293 to 5HT3A receptor expressed in HEK293 cells; format: cell-based
HEK293 [18] = test: Selectivity ratio for recombinant human nACH alpha4beta2 receptor expressed in SH-SY5Y cells to 5HT3A receptor expressed in HEK293 cells; format: cell-based
[19] = target: GABA-A receptor; alpha-1/beta-2/gamma-2 (Homo sapiens) (UniProt P14867+P47870+P18507); test: Displacement of [3H]muscimol from recombinant human GABAA alpha1beta2gamma2 receptor expressed in CHO cells at 0.1 uM after 120 mins; format: cell-based; outline: as §1
[20] = target: 5-hydroxytryptamine receptor 2B (Homo sapiens) (UniProt P41595); test: Displacement of [125I] +/- DOI from recombinant human 5HT2B receptor expressed in CHO cells at 0.1 uM after 60 mins; format: cell-based; outline: as §1
HEK293 [21] = test: Selectivity ratio for recombinant human 5HT4E receptor expressed in CHO cells to 5HT3A receptor expressed in HEK293 cells; format: cell-based
Rattus norvegicus = organism: Rattus norvegicus; test: Displacement of [3H]strychnine from glycine receptor in rat spinal cord at 0.1 uM after 15 mins; outline: as §1
HEK293 [22] = test: Selectivity ratio for recombinant human GABAA alpha1beta2gamma2 receptor expressed in CHO cells to 5HT3A receptor expressed in HEK293 cells; format: cell-based
[23] = target: Neuronal acetylcholine receptor subunit alpha-7 (Homo sapiens) (UniProt P36544); test: Displacement of [3H]epibatidine from recombinant human nACH alpha7 receptor expressed in HEK-293 cells at 0.1 uM after 120 mins; format: cell-based; conditions: HEK293
[24] = target: 5-hydroxytryptamine receptor 6 (Homo sapiens) (UniProt P50406); test: Displacement of [3H]LSD from recombinant human 5HT6 receptor expressed in CHO cells at 0.1 uM after 120 mins; format: cell-based; outline: as §1
HEK293 [25] = test: Selectivity ratio for recombinant human nACH alpha7 receptor expressed in HEK-293 cells to 5HT3A receptor expressed in HEK293 cells; format: cell-based
HEK293 [26] = test: Selectivity ratio for glycine receptor in rat spinal cord to 5HT3A receptor expressed in HEK293 cells; format: cell-based

Sequence of 5-hydroxytryptamine receptor 7 (Homo sapiens) (P34969 whole entry): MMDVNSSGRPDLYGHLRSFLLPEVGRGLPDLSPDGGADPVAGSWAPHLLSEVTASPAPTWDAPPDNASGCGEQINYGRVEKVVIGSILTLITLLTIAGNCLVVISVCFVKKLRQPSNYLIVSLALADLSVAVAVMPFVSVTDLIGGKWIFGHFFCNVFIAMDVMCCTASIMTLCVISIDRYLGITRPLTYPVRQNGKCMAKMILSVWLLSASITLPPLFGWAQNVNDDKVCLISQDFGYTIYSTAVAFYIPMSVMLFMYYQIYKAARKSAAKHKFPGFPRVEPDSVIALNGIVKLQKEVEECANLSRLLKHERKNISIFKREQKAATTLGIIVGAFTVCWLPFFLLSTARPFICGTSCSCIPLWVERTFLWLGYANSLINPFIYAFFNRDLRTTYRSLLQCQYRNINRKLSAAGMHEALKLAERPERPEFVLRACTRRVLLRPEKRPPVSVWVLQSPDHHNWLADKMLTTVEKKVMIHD
Sequence of 5-hydroxytryptamine receptor 2B (Homo sapiens) (P41595 whole entry): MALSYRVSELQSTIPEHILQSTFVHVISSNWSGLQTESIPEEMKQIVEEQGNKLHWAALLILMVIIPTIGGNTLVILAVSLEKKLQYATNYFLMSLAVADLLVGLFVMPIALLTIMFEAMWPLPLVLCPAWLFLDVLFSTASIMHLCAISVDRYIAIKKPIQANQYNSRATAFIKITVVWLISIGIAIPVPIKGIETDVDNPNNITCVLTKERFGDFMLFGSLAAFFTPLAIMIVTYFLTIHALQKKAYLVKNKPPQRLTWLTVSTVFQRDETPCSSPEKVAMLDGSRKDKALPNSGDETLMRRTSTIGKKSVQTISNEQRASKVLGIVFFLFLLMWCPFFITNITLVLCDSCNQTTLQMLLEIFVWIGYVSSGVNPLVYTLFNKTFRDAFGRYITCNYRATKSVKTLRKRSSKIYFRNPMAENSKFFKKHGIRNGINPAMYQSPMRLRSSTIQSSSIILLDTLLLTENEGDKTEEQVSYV
Sequence of 5-hydroxytryptamine receptor 1D (Rattus norvegicus) (P28565 whole entry): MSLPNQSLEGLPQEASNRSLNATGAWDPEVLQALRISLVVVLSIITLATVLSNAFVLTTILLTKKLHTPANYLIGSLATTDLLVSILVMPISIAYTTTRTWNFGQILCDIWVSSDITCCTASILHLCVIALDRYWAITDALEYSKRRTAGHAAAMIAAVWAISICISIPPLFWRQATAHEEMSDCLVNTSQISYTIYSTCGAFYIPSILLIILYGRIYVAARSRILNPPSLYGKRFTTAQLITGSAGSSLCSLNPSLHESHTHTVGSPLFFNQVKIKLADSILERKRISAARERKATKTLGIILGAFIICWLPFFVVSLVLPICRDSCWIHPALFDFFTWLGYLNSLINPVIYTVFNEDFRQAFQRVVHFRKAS
Sequence of Neuronal acetylcholine receptor subunit alpha-7 (Homo sapiens) (P36544 whole entry): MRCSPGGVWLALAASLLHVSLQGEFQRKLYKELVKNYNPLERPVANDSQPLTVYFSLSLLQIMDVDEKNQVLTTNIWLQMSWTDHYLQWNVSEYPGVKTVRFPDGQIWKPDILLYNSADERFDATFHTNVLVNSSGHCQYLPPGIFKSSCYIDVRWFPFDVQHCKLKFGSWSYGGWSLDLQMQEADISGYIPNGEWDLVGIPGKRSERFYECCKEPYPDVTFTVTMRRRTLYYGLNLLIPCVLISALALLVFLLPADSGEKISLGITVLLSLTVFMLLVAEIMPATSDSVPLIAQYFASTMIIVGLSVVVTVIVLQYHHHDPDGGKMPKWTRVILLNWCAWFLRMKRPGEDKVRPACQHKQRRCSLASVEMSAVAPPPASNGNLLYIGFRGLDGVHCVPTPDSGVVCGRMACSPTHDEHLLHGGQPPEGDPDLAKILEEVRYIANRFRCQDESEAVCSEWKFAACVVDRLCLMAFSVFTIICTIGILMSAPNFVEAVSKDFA
Sequence of 5-hydroxytryptamine receptor 2A (Homo sapiens) (P28223 whole entry): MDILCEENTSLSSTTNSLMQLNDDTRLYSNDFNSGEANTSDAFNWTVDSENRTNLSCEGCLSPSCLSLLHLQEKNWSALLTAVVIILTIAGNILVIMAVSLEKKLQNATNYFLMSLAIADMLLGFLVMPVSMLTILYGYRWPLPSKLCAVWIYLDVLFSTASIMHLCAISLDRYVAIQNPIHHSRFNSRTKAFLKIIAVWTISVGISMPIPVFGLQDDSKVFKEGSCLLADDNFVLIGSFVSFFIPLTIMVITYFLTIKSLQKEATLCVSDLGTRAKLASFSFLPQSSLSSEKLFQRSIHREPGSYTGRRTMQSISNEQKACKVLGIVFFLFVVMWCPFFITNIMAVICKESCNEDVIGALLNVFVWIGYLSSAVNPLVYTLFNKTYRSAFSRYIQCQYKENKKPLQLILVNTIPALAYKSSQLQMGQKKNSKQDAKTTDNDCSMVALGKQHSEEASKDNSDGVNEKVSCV
Sequence of 5-hydroxytryptamine receptor 6 (Homo sapiens) (P50406 whole entry): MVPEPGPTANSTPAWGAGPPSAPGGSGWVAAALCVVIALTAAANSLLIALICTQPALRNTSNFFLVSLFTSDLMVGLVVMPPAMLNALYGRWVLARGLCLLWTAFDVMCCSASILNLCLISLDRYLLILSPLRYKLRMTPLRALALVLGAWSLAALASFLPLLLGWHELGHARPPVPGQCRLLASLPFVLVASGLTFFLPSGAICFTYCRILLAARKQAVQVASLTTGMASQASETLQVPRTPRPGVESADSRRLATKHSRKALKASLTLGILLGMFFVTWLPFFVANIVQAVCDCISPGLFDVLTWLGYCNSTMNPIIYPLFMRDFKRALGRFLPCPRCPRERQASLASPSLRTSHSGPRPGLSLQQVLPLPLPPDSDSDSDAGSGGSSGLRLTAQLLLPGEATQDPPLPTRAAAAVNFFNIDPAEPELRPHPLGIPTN
Sequence of 5-hydroxytryptamine receptor 1B (Rattus norvegicus) (P28564 whole entry): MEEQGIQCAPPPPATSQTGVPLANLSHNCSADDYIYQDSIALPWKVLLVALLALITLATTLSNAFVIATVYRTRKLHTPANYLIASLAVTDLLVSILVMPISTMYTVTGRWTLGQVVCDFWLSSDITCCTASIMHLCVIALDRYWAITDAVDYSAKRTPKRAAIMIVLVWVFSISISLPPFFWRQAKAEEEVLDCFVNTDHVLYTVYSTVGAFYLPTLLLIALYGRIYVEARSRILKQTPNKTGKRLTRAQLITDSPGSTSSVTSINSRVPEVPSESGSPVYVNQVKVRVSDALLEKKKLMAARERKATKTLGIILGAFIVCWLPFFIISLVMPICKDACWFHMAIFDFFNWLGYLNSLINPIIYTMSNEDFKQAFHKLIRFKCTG
Sequence of 5-hydroxytryptamine receptor 4 (Homo sapiens) (Q13639 whole entry): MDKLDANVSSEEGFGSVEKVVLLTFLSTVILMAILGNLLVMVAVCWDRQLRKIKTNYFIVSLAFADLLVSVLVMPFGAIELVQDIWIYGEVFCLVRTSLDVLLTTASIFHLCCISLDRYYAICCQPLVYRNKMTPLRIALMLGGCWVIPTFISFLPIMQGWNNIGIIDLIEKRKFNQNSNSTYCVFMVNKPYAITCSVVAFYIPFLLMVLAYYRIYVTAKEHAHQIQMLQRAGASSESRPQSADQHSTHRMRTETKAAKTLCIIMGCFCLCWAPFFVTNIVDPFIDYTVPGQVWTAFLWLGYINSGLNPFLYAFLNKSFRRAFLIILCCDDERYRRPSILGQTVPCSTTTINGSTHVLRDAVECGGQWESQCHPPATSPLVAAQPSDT

SMILES: CN1CCN(c2ncc3ccccc3n2)CC1
- Ki [1]: 1.35 nM

SMILES: CN1CCN(c2ncc3cc(Cl)ccc3n2)CC1
- Ki [1]: 7.41 nM

SMILES: CNc1cc(N2CCN(C)CC2)nc2ccccc12
- Ki [1]: 13.5 nM

SMILES: CNc1nc(N2CCCN(C)CC2)nc2ccc(Cl)cc12
- Ki [1]: 18.2 nM

SMILES: CN1CCN(c2cc3ccccc3c(N)n2)CC1
- Ki [1]: 219 nM

SMILES: CN1CCN(c2nc(N(C)C)c3cc(Cl)ccc3n2)CC1
- Ki [1]: 6.61 nM

SMILES: CN1CCN(c2nc(N)c3cc(Cl)ccc3n2)CC1
- Ki [1]: 12 nM

SMILES: CN1CCN(c2ccc3ccccc3c2)CC1
- Ki [1]: 537 nM

SMILES: CNc1nc(N2CCN(C)CC2)cc2ccccc12
- Ki [1]: 5.89 nM

SMILES: CN1CCN(c2nc(NCCO)c3cc(Cl)ccc3n2)CC1
- Ki [1]: 14.8 nM

SMILES: CN1CCN(c2ccc3cccc(N)c3n2)CC1
- Ki [1]: 331 nM

SMILES: CNc1nc(N2CC(N(C)C)C2)nc2ccc(Cl)cc12
- Ki [1]: 468 nM

SMILES: CN1CCN(c2ccc3ccccc3n2)CC1
- Ki [1]: 0.457 nM

SMILES: CN1CCN(c2cnc3ccccc3n2)CC1
- Ki [1]: 4.68 nM

SMILES: CNc1nc(NCCC2CCN(C)C2)nc2ccc(Cl)cc12 (stereo not drawn)
- Ki [1]: 11700 nM

SMILES: CNc1nc(N2CCN(C)CC2)nc2ccccc12
- Ki [1]: 2.95 nM

SMILES: CN1CCN(c2cc(N)c3ccccc3n2)CC1
- Ki [1]: 1.45 nM

SMILES: CN1CCN(c2nc(N)c3ccccc3n2)CC1
- Selectivity ratio (HEK293 [2]): 1000
- Selectivity ratio (HEK293 [3]): 1000
- Selectivity ratio (HEK293 [4]): 1000
- inhibition [5]: < 15%
- Selectivity ratio (HEK293 [6]): 1000
- inhibition [7]: < 15%
- inhibition [8]: < 15%
- Selectivity ratio (HEK293 [9]): 1000
- inhibition [10]: < 15%
- Selectivity ratio (HEK293 [11]): 1000
- Ki [1]: 0.0513 nM
- inhibition [12]: < 15%
- inhibition [13]: < 15%
- Selectivity ratio (HEK293 [14]): 1000
- inhibition [15]: < 15%
- inhibition [16]: < 15%
- Selectivity ratio (HEK293 [17]): 1000
- Selectivity ratio (HEK293 [18]): 1000
- inhibition [19]: < 15%
- inhibition [20]: 43%
- Selectivity ratio (HEK293 [21]): 1000
- inhibition (Rattus norvegicus): < 15%
- Selectivity ratio (HEK293 [22]): 1000
- inhibition [23]: 31%
- inhibition [24]: < 15%
- Selectivity ratio (HEK293 [25]): 1000
- Selectivity ratio (HEK293 [26]): 1000

SMILES: CN1CCN(c2nc(NCc3ccccc3)c3cc(Cl)ccc3n2)CC1
- Ki [1]: 13.8 nM

SMILES: CN1CCN(c2ccc3c(N)cccc3n2)CC1
- Ki [1]: 204 nM

SMILES: CC(C)Nc1nc(N2CCN(C)CC2)nc2ccc(Cl)cc12
- Ki [1]: 166 nM

SMILES: CN1CCN(c2cnc3ccccc3c2)CC1
- Ki [1]: 407 nM

SMILES: CN1CCN(c2nc3ccccc3c(=O)[nH]2)CC1
- Ki [1]: 46.8 nM

SMILES: CN1CCN(c2nc(NCC3CCCCC3)c3cc(Cl)ccc3n2)CC1
- Ki [1]: 16600 nM

SMILES: CNc1nc(N2CC3CCCNC3C2)nc2ccc(Cl)cc12 (stereo not drawn)
- Ki [1]: 3550 nM

SMILES: CN1CCN(c2nc(NCCc3ccccc3)c3cc(Cl)ccc3n2)CC1
- Ki [1]: 79.4 nM

SMILES: CN1CCN(c2nc(NCc3ccoc3)c3cc(Cl)ccc3n2)CC1
- Ki [1]: 2.82 nM

SMILES: CNc1nc(N2CCN(C)CC2)nc2ccc(Cl)cc12
- Ki [1]: 1.12 nM

SMILES: CNc1nc(N2CC[C@H](N)C2)nc2ccc(Cl)cc12
- Ki [1]: 2340 nM

SMILES: CN1CCN(c2nc(NCc3ccc(N)cc3)c3cc(Cl)ccc3n2)CC1
- Ki [1]: 2.69 nM

SMILES: CN1CCN(c2cc3ccccc3cn2)CC1
- Ki [1]: 1.62 nM

SMILES: CN1CCN(c2nc(O)c3cc(Cl)ccc3n2)CC1
- Ki [1]: 575 nM
